Reference: ChEMBL document CHEMBL1148356, “Synthesis and biological evaluation of 3-heterocyclyl-7,8,9,10-tetrahydro-(7,10-ethano)-1,2,4-triazolo[3,4-a]phthalazines and analogues as subtype-selective inverse agonists for the GABA(A)alpha5 benzodiazepine binding site” (J Med Chem, 2004)

Key:
[1] = Oral bioavailability in rat; type: ADME, organism-based; conditions: in vivo
Method in brief: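 Male SD rats with jugular cannulas were fasted overnight and dosed either by tail-vein IV bolus or orally (n = 3 per route). Serial jugular blood samples were taken up to 8 h. Plasma was frozen at −20 °C, protein-precipitated with acetonitrile containing internal standard, and quantified by LC-MS/MS.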

[2] = target: T1, GABA-A receptor; alpha-1/beta-3/gamma-2 (Homo sapiens, UniProt P14867+P18507+P28472); test: Binding affinity towards human alpha-1-beta-3-gamma-2 GABA-A receptor using [3H]Ro-151788 expressed in L(tk-) cells; type: cell-based
T1 sequence (P14867 whole entry): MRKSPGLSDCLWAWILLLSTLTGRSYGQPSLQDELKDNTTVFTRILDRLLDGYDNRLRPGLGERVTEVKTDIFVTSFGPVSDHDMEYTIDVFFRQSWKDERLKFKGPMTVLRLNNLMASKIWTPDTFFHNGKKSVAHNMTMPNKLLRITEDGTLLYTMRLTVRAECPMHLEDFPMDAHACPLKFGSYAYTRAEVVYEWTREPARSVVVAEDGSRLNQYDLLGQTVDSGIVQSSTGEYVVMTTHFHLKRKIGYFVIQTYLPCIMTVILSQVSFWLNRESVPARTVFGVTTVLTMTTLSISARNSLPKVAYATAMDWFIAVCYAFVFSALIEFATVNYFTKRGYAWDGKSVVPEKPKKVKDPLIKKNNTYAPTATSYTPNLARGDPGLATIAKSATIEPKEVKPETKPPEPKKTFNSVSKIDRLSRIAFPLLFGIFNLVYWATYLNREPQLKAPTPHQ
T1 sequence (P18507 whole entry): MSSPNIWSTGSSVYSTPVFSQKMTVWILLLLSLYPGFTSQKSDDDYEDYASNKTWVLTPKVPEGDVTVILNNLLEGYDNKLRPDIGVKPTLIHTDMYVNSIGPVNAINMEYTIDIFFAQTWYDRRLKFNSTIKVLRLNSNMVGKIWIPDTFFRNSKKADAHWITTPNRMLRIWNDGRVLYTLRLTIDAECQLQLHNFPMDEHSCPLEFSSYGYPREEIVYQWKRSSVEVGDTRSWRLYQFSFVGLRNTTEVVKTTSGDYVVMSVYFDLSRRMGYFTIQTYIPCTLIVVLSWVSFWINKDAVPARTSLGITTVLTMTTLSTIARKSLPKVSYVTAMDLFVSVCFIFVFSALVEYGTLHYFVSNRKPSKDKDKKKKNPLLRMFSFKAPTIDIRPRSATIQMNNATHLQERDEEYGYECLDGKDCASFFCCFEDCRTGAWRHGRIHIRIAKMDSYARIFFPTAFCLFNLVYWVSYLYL
T1 sequence (P28472 whole entry): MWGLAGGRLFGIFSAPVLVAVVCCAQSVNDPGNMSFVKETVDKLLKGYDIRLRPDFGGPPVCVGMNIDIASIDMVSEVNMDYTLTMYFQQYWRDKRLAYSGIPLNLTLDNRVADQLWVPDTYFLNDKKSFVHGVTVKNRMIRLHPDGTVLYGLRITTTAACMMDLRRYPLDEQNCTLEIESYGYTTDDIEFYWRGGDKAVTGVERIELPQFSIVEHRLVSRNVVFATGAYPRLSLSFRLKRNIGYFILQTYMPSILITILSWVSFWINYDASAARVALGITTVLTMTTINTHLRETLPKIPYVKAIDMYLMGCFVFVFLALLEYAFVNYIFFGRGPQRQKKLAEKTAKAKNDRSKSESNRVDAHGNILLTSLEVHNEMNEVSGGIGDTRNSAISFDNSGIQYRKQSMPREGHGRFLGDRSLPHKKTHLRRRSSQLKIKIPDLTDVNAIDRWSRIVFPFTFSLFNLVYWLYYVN

[3] = target: T2, GABA-A receptor; alpha-5/beta-3/gamma-2 (Homo sapiens, UniProt P18507+P28472+P31644); test: Effective concentration against human Alpha-5-beta-3-gamma-2 GABA-A receptor was determined; type: functional
T2 sequence (P18507 whole entry): T1 sequence (P18507 whole entry)
T2 sequence (P28472 whole entry): T1 sequence (P28472 whole entry)
T2 sequence (P31644 whole entry): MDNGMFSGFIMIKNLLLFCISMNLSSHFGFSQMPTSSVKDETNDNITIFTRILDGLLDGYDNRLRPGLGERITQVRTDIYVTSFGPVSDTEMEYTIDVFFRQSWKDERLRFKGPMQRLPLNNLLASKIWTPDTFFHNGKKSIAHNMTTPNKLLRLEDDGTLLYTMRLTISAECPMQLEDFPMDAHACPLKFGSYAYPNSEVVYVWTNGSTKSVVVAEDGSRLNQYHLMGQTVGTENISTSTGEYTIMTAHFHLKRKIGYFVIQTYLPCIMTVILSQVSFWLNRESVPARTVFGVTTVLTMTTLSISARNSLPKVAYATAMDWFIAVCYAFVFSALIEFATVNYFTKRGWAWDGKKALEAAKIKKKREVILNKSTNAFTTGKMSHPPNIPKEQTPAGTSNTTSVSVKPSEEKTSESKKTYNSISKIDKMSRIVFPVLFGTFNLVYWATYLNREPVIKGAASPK
Method in brief: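 Whole-cell patch clamp was run on Ltk- cells stably expressing human α5β3γ2s. Bath solution was NaCl/NaHCO3/glucose buffer, pH 7.2. Pipettes held 130 mM CsCl, 10 mM EGTA, 3 mM Mg-ATP, pH 7.3. Drug was applied by double-barreled pipette with an EC20 GABA concentration, and concentration–response data were fitted to a Hill equation for EC50. Values are mean ± SEM of at least five fitted curves, with at least five cells per point.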

[4] = target: T2, GABA-A receptor; alpha-5/beta-3/gamma-2; test: Binding affinity towards human alpha-5-beta-3-gamma-2 GABA-A receptor using [3H]Ro-151788 expressed in L(tk-) cells; type: cell-based
[5] = target: GABA-A receptor; alpha-3/beta-3/gamma-2 (Homo sapiens) (UniProt P18507+P28472+P34903); test: Percent change in electrophysiological response in Xenopus oocytes expressing Alpha3-beta3-gamma2 GABA-A receptor; type: functional, cell-based; conditions: Oocyte
Method in brief: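 Two-electrode voltage clamp on Xenopus oocytes injected with human GABA-A subunit cDNAs, 24-72 h expression, perfused with modified Barth's medium at pH 7.5, clamped between -40 and -70 mV. The GABA EC20 was titrated against a 3 mM GABA maximum. […] Result is % change of control current, mean ± SE of ≥4 oocytes.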

[6] = target: GABA-A receptor; alpha-6/beta-3/gamma-2 (Homo sapiens, UniProt P18507+P28472+Q16445); test: Inhibition of [3H]Ro-151788 binding to human alpha-6-beta-3-gamma-2 GABA-A receptor expressed in L(tk-) cells; type: cell-based
Chain of GABA-A receptor; alpha-6/beta-3/gamma-2 (Q16445 whole entry, one chain of several): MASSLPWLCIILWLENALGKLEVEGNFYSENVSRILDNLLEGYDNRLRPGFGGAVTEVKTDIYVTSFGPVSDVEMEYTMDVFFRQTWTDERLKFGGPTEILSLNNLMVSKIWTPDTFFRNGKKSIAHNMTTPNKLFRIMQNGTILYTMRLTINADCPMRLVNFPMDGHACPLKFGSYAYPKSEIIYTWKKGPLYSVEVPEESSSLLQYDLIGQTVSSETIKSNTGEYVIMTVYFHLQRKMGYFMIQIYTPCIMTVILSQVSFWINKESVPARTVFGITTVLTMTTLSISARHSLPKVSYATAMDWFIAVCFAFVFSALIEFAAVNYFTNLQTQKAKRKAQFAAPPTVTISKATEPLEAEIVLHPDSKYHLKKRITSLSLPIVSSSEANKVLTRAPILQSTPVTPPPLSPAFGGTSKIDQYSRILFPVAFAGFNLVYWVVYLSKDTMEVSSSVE

bioavailability [1]: 41%
Ki [2]: 1.4 nM
EC50 [3]: 2.5 nM
Ki [4]: 0.8 nM
Efficacy [5]: -4%
Ki [6]: 4410 nM
Structure (SMILES): Cc1cc(-c2nnc3c4ccccc4c(OCc4ccccn4)nn23)no1
